Laboratory results: ChEMBL document CHEMBL1132478, “Design and synthesis of novel alpha(1)(a) adrenoceptor-selective antagonists. 3. Approaches to eliminate opioid agonist metabolites by using substituted phenylpiperazine side chains” (J Med Chem, 1999)
Values joined by “and” are separate entries in the source; they are usually repeats but may differ in a detail not shown here. Equal values may be shown once.

Tests used:
[1] = biological target: T1, Alpha-1B adrenergic receptor (Homo sapiens, UniProt P35368); assay: In vitro binding affinity against Alpha-1B adrenergic receptor at recombinant human receptor.
T1 sequence (P35368 whole entry): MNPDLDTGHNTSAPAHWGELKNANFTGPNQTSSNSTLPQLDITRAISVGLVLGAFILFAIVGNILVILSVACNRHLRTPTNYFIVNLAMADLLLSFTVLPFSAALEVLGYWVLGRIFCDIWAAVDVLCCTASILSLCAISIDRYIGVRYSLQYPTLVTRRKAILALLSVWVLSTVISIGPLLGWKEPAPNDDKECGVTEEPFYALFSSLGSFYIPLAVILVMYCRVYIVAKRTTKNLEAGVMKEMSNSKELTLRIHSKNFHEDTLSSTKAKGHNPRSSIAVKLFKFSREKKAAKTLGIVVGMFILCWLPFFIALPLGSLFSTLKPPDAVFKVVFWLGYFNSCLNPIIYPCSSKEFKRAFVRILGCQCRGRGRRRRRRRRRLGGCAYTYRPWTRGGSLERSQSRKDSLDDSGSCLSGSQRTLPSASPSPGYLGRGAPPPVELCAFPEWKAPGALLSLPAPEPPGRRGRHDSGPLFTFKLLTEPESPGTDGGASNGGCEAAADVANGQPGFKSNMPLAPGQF

[2] = biological target: T2, Alpha-1A adrenergic receptor (Homo sapiens, UniProt P35348); assay: In vitro binding affinity against Alpha-1A adrenergic receptor […].
T2 sequence (P35348 whole entry): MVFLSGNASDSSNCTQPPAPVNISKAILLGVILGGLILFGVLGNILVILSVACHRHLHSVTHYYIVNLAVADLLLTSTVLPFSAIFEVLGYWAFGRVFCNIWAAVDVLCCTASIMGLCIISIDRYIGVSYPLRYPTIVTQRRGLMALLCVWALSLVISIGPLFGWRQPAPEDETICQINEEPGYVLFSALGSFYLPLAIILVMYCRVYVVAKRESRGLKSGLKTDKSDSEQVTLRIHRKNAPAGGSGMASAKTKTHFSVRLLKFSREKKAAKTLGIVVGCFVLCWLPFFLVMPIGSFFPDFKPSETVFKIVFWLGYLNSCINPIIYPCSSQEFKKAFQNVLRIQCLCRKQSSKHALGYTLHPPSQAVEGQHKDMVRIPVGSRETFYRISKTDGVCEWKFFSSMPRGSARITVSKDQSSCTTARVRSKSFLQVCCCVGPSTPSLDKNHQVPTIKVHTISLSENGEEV
Summary of the method: (§1)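 Radioligand displacement on membranes from cultured cells expressing recombinant human α1a, α1b or α1d adrenoceptors, using [³H]prazosin as radioligand; Ki values reported.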

[3] = Fold selectivity against alpha 1A adrenergic receptor over alpha 2A, 2B and 2C adrenergic receptors
Summary of the method: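 Ki ratio derived from radioligand displacement at recombinant human adrenoceptors: α1a with [³H]prazosin, and α2a, α2b and α2c with [³H]rauwolscine, on membranes from cultured cells.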

[4] = biological target: T3, Alpha-1D adrenergic receptor (Homo sapiens, UniProt P25100); assay: In vitro binding affinity against Alpha-1D adrenergic receptor at recombinant human receptor.; details: in the assay text read “at recombinant human receptor” for “of human liver microsomes”
T3 sequence (P25100 whole entry): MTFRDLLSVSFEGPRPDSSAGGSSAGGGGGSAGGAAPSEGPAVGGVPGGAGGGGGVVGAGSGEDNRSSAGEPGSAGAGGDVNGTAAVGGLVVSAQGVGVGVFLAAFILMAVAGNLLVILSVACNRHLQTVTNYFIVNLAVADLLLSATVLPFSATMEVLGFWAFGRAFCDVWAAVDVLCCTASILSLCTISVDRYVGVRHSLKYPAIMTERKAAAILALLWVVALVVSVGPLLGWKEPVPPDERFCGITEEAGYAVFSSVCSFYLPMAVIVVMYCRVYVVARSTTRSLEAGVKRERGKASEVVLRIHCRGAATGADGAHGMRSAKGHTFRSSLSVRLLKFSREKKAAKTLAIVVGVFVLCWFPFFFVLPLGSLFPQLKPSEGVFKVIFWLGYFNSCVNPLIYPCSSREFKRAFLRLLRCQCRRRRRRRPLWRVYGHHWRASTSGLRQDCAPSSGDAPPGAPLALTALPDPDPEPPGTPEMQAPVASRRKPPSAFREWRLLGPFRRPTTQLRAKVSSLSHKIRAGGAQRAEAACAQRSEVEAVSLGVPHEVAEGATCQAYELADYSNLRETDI
Summary of the method: as §1

[5] = species on record: Rattus norvegicus; assay: Duration of action in rat.; format: ADME, organism-based; details: in vivo
Summary of the method: (§2)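 In rats, phenylephrine-induced contraction of the prostate was measured in vivo. Antagonist potency is expressed as AD₅₀ in µg/kg. Duration of action is given in hours.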

[6] = biological target: Mu-type opioid receptor (Homo sapiens, UniProt P35372); assay: Binding affinity against opioid receptor using [3H]-DAMGO as radioligand.
[7] = biological target: T4, Alpha-1A adrenergic receptor (Rattus norvegicus) (UniProt P43140); assay: (§3) Binding affinity radioligand)
T4 sequence (whole entry): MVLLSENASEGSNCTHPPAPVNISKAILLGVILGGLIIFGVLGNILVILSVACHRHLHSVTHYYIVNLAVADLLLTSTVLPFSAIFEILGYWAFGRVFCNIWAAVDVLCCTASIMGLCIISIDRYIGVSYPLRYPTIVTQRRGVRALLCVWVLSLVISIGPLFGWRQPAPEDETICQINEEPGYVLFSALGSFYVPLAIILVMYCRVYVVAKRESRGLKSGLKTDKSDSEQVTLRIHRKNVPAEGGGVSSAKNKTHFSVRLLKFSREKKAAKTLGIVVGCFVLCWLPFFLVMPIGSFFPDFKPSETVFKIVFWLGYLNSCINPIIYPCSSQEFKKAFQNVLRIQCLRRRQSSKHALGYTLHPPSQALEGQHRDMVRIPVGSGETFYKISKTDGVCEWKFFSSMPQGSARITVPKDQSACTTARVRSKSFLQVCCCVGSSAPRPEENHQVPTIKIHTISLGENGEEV

[8] = oral bioavailability in rat; format: ADME, organism-based; details: in vivo
Summary of the method: (§4)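 In rats, the compound was given at 3 mg/kg iv and 10 mg/kg po. Plasma AUC was measured for each route, with oral bioavailability and plasma half-life derived from the plasma profiles.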

[9] = species on record: Rattus norvegicus; assay: Inhibition of phenylephrine induced contraction of the rat prostate.; format: functional, Prostate gland
Summary of the method: as §2

[10] = Plasma half life in dog; format: ADME, organism-based, Canis lupus familiaris
[11] = oral bioavailability in dog; format: ADME, organism-based, Canis lupus familiaris; details: in vivo
[12] = Plasma half life in rat; format: ADME, organism-based
Summary of the method: as §4

[13] = biological target: Adrenergic receptor alpha-1 (Rattus norvegicus) (UniProt P15823+P23944+P43140); assay: as §3; format: protein assay
Chain of Adrenergic receptor alpha-1 (Rattus norvegicus) (P15823 whole entry, looked up, one chain of several): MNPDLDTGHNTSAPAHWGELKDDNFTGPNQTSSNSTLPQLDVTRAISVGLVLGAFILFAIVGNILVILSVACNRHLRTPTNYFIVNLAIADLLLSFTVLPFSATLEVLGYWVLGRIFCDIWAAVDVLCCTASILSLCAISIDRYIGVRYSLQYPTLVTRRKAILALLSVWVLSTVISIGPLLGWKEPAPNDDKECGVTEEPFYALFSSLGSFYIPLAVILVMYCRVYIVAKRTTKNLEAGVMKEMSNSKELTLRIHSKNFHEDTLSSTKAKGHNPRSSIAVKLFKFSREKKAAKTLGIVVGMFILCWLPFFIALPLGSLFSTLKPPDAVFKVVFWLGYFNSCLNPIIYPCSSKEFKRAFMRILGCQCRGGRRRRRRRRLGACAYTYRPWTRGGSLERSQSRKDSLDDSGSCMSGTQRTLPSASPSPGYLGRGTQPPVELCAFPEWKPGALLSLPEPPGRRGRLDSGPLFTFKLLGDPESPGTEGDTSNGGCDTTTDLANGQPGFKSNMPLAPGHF
Chain of Adrenergic receptor alpha-1 (Rattus norvegicus) (P23944 whole entry, looked up, one chain of several): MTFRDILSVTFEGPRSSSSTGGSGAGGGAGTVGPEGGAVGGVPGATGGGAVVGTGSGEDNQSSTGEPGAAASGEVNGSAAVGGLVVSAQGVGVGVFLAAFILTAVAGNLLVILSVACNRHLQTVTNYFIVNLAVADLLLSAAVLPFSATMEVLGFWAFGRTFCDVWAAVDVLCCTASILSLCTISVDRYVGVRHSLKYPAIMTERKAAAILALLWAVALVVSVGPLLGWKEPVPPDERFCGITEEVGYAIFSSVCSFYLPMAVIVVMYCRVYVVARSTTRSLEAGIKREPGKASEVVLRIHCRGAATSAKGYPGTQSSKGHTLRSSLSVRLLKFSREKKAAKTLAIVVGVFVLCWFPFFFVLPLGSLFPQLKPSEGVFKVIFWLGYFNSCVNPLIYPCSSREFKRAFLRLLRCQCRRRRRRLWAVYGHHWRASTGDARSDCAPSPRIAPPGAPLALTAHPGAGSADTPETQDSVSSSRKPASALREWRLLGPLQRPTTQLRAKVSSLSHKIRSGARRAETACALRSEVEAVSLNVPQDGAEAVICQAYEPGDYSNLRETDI

Chain of Mu-type opioid receptor (P35372 whole entry): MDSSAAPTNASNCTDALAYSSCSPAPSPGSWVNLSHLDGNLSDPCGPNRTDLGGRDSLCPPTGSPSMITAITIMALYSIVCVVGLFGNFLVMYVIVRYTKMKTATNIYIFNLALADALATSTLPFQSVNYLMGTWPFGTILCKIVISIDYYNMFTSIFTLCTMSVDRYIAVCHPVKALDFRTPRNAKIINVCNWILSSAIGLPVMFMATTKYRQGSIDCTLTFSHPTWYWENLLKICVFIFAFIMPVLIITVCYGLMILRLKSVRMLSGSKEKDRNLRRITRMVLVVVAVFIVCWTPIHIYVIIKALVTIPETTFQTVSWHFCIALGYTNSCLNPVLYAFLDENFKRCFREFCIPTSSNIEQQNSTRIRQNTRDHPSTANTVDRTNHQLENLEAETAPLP

Compound | Ki [1] | Ki [2] | Fold selectivity [3] | Ki [4] | other results
COC(=O)C1=C(C)NC(=O)N(C(=O)NCCCN2CCN(c3ccccc3O)CC2)C1c1ccc(F)c(F)c1 (configuration not stated) | 16 nM | 0.6 nM | > 65 | 31 nM | –
CC(=O)C1=C(C)NC(=O)N(C(=O)NCCCN2CCN(c3ccccc3C(N)=O)CC2)C1c1ccc(F)c(F)c1 (configuration not stated) | 170 nM | 0.7 nM | > 70 | 290 nM | –
COCC1=C(C(=O)OC)C(c2ccc(F)c(F)c2)N(C(=O)NCCCN2CCN(c3ccccc3C(N)=O)CC2)C(=O)N1 (configuration not stated) | 100 nM | 0.1 nM | > 4500 | 140 nM | –
COC(=O)C1=C(C)NC(=O)N(C(=O)NCCCN2CCN(c3cccc(C(F)(F)F)c3)CC2)C1c1ccc(F)c(F)c1 (configuration not stated) | 43 nM | 4.9 nM | > 60 | 120 nM | –
COC(=O)C1=C(C)NC(=O)N(C(=O)NCCCN2CCN(c3ccccc3C(N)=O)CC2)C1c1ccc(F)c(F)c1 (configuration not stated) | 190 nM and 135 nM | 0.12 nM and 0.26 nM | > 3000 | 250 nM and 310 nM | Duration of action [5]: > 4 h; Ki [6]: > 30000 nM; Kb [7]: 0.3 nM; bioavailability [8]: 13%; AD50 [9]: 0.022 mg/kg; half-life [10]: 2.4 h; bioavailability [11]: 4%; half-life [12]: 2 h
CCOc1ccccc1N1CCN(CCCNC(=O)N2C(=O)NC(C)=C(C(=O)OC)C2c2ccc(F)c(F)c2)CC1 (configuration not stated) | 8.8 nM | 0.1 nM | > 210 | 14 nM | –
CCC1=C(C(N)=O)C(c2ccc(F)cc2F)N(C(=O)NCCCN2CCN(c3ccccc3C(N)=O)CC2)C(=O)N1 (configuration not stated) | 720 nM | 1.3 nM | > 600 | 1100 nM | –
COCC1=C(C(=O)OC)C(c2cc(F)c(F)cc2F)N(C(=O)NCCCN2CCN(c3ccccc3C(N)=O)CC2)C(=O)N1 (configuration not stated) | 130 nM | 0.1 nM | > 660 | 190 nM | –
COC(=O)C1=C(C)NC(=O)N(C(=O)NCCCN2CCN(c3ccccc3Cl)CC2)C1c1ccc(F)c(F)c1 (configuration not stated) | 15 nM | 0.2 nM | > 190 | 14 nM | –
COC(=O)C1=C(C)NC(=O)N(C(=O)NCCCN2CCN(c3ccccc3OC)CC2)C1c1ccc(F)c(F)c1 (configuration not stated) | 18 nM | 0.1 nM | > 360 | 31 nM | –
COC(=O)C1=C(C)NC(=O)N(C(=O)NCCCN2CCN(c3cccc([N+](=O)[O-])c3)CC2)C1c1ccc(F)c(F)c1 (configuration not stated) | 150 nM | 12 nM | > 40 | 340 nM | –
COC(=O)C1=C(C)NC(=O)N(C(=O)NCCCN2CCN(c3ccccc3[N+](=O)[O-])C[C@H]2C)C1c1ccc(F)c(F)c1 (some centres not stated) | 13 nM | 0.05 nM | > 1600 | 28 nM | –
CC(=O)C1=C(C)NC(=O)N(C(=O)NCCCN2CCN(c3ccccc3C(N)=O)CC2)C1c1cc(F)c(F)c(F)c1 (configuration not stated) | 220 nM | 0.4 nM | > 160 | 390 nM | –
COC(=O)C1=C(C)NC(=O)N(C(=O)NCCCN2CCN(c3ccc(C(C)=O)cc3)CC2)C1c1ccc(F)c(F)c1 (configuration not stated) | 1300 nM | 430 nM | > 2 | 1800 nM | –
COC(=O)C1=C(C)NC(=O)N(C(=O)NCCCN2CCN(c3ccccc3)CC2)C1c1ccc(F)c(F)c1 (configuration not stated) | 7.5 nM | 0.2 nM | > 55 | 21 nM | –
COC(=O)C1=C(C)NC(=O)N(C(=O)NCCCN2CCN(c3ccccc3[N+](=O)[O-])CC2)C1c1ccc(F)c(F)c1 (configuration not stated) | 23 nM | 0.01 nM | > 23000 | 32 nM | –
COC(=O)C1=C(C)NC(=O)N(C(=O)NCCCN2CCN(c3ccc(OC)cc3)CC2)C1c1ccc(F)c(F)c1 (configuration not stated) | 410 nM | 14 nM | > 15 | 480 nM | –
COC(=O)C1=C(C)NC(=O)N(C(=O)NCCCN2CCN(c3cccc(Cl)c3)CC2)C1c1ccc(F)c(F)c1 (configuration not stated) | 8.4 nM | 0.7 nM | > 195 | 37 nM | –
COC(=O)C1=C(C)NC(=O)N(C(=O)NCCCN2CCN(c3ccccc3C(=O)OC)CC2)C1c1ccc(F)c(F)c1 (configuration not stated) | 25 nM | 0.2 nM | > 85 | 30 nM | –
COC(=O)C1=C(C)NC(=O)N(C(=O)NCCCN2CCN(c3ccc(OC)cc3C)CC2)C1c1ccc(F)c(F)c1 (configuration not stated) | 510 nM | 16 nM | > 20 | 610 nM | –
COC(=O)C1=C(C)NC(=O)N(C(=O)NCCCN2CCN(c3ccccc3C)CC2)C1c1ccc(F)c(F)c1 (configuration not stated) | 17 nM | 0.3 nM | > 110 | 9.8 nM | –
CCC1=C(C(N)=O)C(c2ccc(F)c(F)c2)N(C(=O)NCCCN2CCC(C(=O)OC)(c3ccccc3)CC2)C(=O)N1 (configuration not stated) | – | – | > 3200 | – | Duration of action [5]: > 4 h; Kb [7]: 0.4 nM; AD50 [9]: 0.02 mg/kg; Kb [13]: > 1000 nM
CCC1=C(C(=O)OC)C(c2ccc(F)cc2F)N(C(=O)NCCCN2CCN(c3ccccc3C(N)=O)CC2)C(=O)N1 (configuration not stated) | 32 nM | 0.1 nM | > 1900 | 91 nM | –
COC(=O)C1=C(C)NC(=O)N(C(=O)NCCCN2CCN(c3ccccc3C(N)=O)CC2)C1c1cc(F)c(F)c(F)c1 (configuration not stated) | 58 nM | 0.3 nM | > 430 | 140 nM | –
COC(=O)C1=C(C)NC(=O)N(C(=O)NCCCN2CCN(c3ccccc3[N+](=O)[O-])C[C@@H]2C)C1c1ccc(F)c(F)c1 (some centres not stated) | 49 nM | 0.02 nM | > 17000 | 34 nM | –
COC(=O)C1=C(C)NC(=O)N(C(=O)NCCCN2CCN(c3ccc(Cl)cc3)CC2)C1c1ccc(F)c(F)c1 (configuration not stated) | 17 nM | 0.8 nM | > 65 | 52 nM | –
COC(=O)C1=C(C)NC(=O)N(C(=O)NCCCN2CCN(c3ccccc3C#N)CC2)C1c1ccc(F)c(F)c1 (configuration not stated) | 15 nM | 0.1 nM and 0.08 nM | > 1300 | 12 nM and 15 nM | –
